Published values of several laboratories.
Protocols differ between the studies behind these lines.

Cc1cn2nc(-c3cc(=O)n4cc(N5CCNC6(CC6)C5)ccc4n3)cc(C)c2n1  fraction unbound (cynomolgus monkey, plasma): 0.15
N#CC1CCCN(c2nc(-c3ccccn3)nc3ccccc23)C1 (stereo not drawn)  Papp (PAMPA; 10 µM, 3 h, pH 7.4): 22.4 ×10⁻⁶ cm/s
C=CC(=O)N1CC2CC(n3nc(-c4ccc(C(=O)Nc5ccccn5)cc4)c4c(N)ncnc43)CC2C1 (stereo not drawn)  AUC(0-t) (male Wistar rat, plasma; oral, 10 mg/kg): 2730 ng·h/mL
c1ccc(C2CCN(c3nc(-c4ccn[nH]4)nc4ccccc34)C2)nc1 (stereo not drawn)  Papp (PAMPA; 10 µM, 3 h, pH 7.4): 41.5 ×10⁻⁶ cm/s
CCNc1ccnc(Nc2cccc(-c3cccnc3)c2)n1  Papp (PAMPA; 50 nM, 30 min): 2200 ×10⁻⁶ cm/s
CCc1cc(C(=O)NC)c2nccc(N3CCc4c(cc(Cn5ccnc5)cc4-c4cn(C)nc4C(F)(F)F)C3=O)c2c1  AUC(0-inf) (male Sprague-Dawley rat, plasma; oral, 100 mg/kg, single dose): 37300 ng·h/mL
CCn1ncc2c(N3CCC(c4ccccn4)C3)nc(-c3ccccn3)nc21 (stereo not drawn)  Papp (PAMPA; 10 µM, 3 h, pH 7.4): 30.2 ×10⁻⁶ cm/s
CCOC(=O)[C@@]12C[C@@H]1[C@@H](n1ccc3c(NC)nc(C#Cc4ccc(Cl)s4)nc31)[C@H](O)[C@@H]2O  AUC(0-t) (male Sprague-Dawley rat, plasma; intravenous, 0.5 mg/kg): 27.6 ng·h/mL
CC[C@H](C)Nc1ccnc(Nc2cccc(-c3cccnc3)c2)n1  Papp (PAMPA; 50 nM, 30 min): 2000 ×10⁻⁶ cm/s
